# PAFAH1B2 inh: PAFAH1B2 enzyme inhibitors, primary screen, biochemical, fluorescence polarization, human. Platelet-activating factor acetylhydrolase IB subunit alpha2 (Homo sapiens), P68402. 1.2% of 340,000 active. inhibition, % at 3.39 µM. recombinant PAFAH1B2, FP-rhodamine activity probe;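 active = inhibition above the mean of all tested compounds plus 3 SD, cut at about 24% in these data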;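 note: 0% = enzyme with DMSO and 100% = wells lacking PAFAH1B2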
# ARFGAP1 inh: inhibitors of rat ARFGAP1 GAP activity, primary screen, biochemical, fluorescence polarization, GDP tracer | inhibition, % at 16.5 µM | AID 651572, 2012 | 0.26% of 360,000 active | ADP-ribosylation factor GTPase-activating protein 1 (Rattus norvegicus), Q62848 | Arfgap1-stimulated ARF1 GTP hydrolysis, GDP FP detection;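 active = inhibition above a per-plate limit, mean inhibition of low control wells plus 3 SD, cut at about 25% in these data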;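 note: 0% = DMSO wells with enzyme and 100% = wells lacking Arfgap1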
#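 material = rat Arfgap1 catalytic domain, aa 1-136 | also added = human ARF1(Δ1-17)-GTP substrate | compound dosing = one concentration, 16.5 µM, DMSO 1.26% | times = GTP hydrolysis reaction 2 h at 25 °C | measured by = FP, GDP Alexa 633 tracer displaced from anti-GDP antibody, 620/688 nm | evaluation = percent inhibition of Arfgap1-stimulated GTP hydrolysis | replication = single well per compound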
# PAFAH2 inh: PAFAH2 enzyme inhibitors, primary screen, biochemical, fluorescence polarization, human. recombinant PAFAH2, FP-rhodamine activity probe. Platelet-activating factor acetylhydrolase 2, cytoplasmic (Homo sapiens), Q99487. 0.99% of 340,000 active. inhibition, % at 3.39 µM. AID 492956, 2010;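 active = inhibition above the mean over all tested compounds plus 3 SD, cut at about 30% in these data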;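 note: inhibitors block probe labeling of enzyme so polarization drops; 0% = enzyme with DMSO and 100% = wells lacking PAFAH2 protein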
# pPAFAH FP inh: pPAFAH enzyme inhibitors, primary screen, biochemical, fluorescence polarization, human | recombinant pPAFAH, FP-rhodamine probe fluorescence polarization | 1.5% of 330,000 active | AID 463082, 2010 | inhibition, % at 3.39 µM;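 active = inhibition above the mean inhibition across the screen plus 3 SD, cut at about 25% in these data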;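 note: inhibitors block binding of the rhodamine activity-based probe so polarization drops; 0% = enzyme with DMSO and 100% = wells lacking pPAFAH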
# Target sequence (Q13093 whole entry, looked up): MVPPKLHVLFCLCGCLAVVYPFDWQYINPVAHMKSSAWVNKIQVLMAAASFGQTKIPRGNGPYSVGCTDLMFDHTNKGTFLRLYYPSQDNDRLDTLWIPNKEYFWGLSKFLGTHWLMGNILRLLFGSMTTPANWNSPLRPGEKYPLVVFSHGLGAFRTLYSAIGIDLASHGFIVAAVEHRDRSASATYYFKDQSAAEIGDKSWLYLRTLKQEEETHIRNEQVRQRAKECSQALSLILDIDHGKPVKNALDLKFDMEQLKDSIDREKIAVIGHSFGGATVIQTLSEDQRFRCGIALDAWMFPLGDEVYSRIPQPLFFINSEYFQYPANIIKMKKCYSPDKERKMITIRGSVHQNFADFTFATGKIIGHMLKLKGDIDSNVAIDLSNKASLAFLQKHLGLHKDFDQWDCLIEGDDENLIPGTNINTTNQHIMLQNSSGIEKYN
# PAFAH1B3 FP inh: PAFAH1B3 enzyme inhibitors, primary screen, biochemical, fluorescence polarization, human; 0.28% of 340,000 active; inhibition, % at 3.39 µM; AID 492972, 2010; Platelet-activating factor acetylhydrolase IB subunit alpha1 (Homo sapiens), Q15102; recombinant PAFAH1B3, FP-rhodamine probe;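 active = inhibition above the screen-wide average of all tested compounds plus 3 SD, cut at about 25% in these data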;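 note: 0% = enzyme with DMSO only and 100% = wells lacking PAFAH1B3 protein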
# Target sequence (Q15102 whole entry, looked up): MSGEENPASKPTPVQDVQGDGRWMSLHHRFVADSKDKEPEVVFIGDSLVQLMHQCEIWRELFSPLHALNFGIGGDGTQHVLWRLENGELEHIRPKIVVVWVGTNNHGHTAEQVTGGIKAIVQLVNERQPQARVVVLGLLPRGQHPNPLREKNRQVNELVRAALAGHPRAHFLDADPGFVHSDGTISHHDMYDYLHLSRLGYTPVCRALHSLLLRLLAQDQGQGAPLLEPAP
# ASAP1 GAP inh: inhibitors of human ASAP1 ArfGAP activity, primary screen, biochemical, fluorescence polarization; Arf-GAP with SH3 domain, ANK repeat and PH domain-containing protein 1 (Homo sapiens), …; ASAP1-stimulated ARF1 GTP hydrolysis, GDP FP detection; inhibition, % at 16.5 µM; 0.19% of 360,000 active; AID 624377, 2012; in the data active = inhibition above about 25%;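 note: 0% = vehicle with enzyme and substrate and 100% = no enzyme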
# pPAFAH confirm: pPAFAH (PLA2G7) enzyme inhibitors, confirmation, biochemical, fluorescence polarization, human. shares compounds with pPAFAH FP inh. recombinant pPAFAH, FP-Rh probe fluorescence polarization. inhibition, % at 3.39 µM. 72% of 2,300 active;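 active = mean inhibition of the triplicate above the hit cutoff set for the earlier primary screen, cut at about 25% in these data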;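 note: 0% = enzyme with DMSO and 100% = wells lacking pPAFAH enzyme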
# * marks the source's active call; other numbers are inactive results; . = no result shown. This is a sample that favours compounds with a hit; in the whole collection about 2.7% have one here.
SMILES,PAFAH1B2 inh,ARFGAP1 inh,PAFAH2 inh,pPAFAH FP inh,PAFAH1B3 FP inh,ASAP1 GAP inh,pPAFAH confirm
Cc1ccccc1S(=O)(=O)Cc1ccc(C(=O)NCCCN2CCCC2)o1,4.8,1.6,-8.3,35.3*,-0.3,20.2,0.1
S=c1[nH]nc(CSCCOc2ccccc2)o1,7.6,-1.9,-0.3,9.1,18.0,2.9,.
CC(/C=C1\SC(=S)N(NC(=O)c2ccc(C)cc2)C1=O)=C\c1ccccc1,0.5,.,-25.7,-3.3,-11.5,.,.
CCc1ccc(/C=C/C(=O)c2cc(Br)ccc(=O)c2O)cc1,18.8,-13.7,34.2*,70.0*,0.8,-7.7,42.9*
CN(CC(=O)Nc1ccc(N2CCOCC2)cc1)CC(=O)Nc1ccc(Cl)cc1[N+](=O)[O-],7.3,3.1,-1.9,13.0,3.1,1.4,.
Cc1ccc(NC(=S)NNc2ccc(C(=O)O)cc2[N+](=O)[O-])cc1C,5.9,2.9,26.7,34.6*,9.0,-9.8,39.2*
COc1cccc(CNC(=O)CCC2CCCN(Cc3cc(Cl)ccc3O)C2)c1 (stereo not given),3.7,5.2,1.2,92.2*,-4.6,-6.3,68.3*
O=C(O)c1ccccc1Nc1cccc(OCc2ccc3ccccc3n2)c1,8.6,-2.6,10.9,35.7*,6.8,-7.0,31.3*
C=CCn1c(SC(C)C(=O)Nc2ccc(Cl)cn2)nnc1C1CC1 (stereo not given),-1.9,7.2,-4.5,-5.8,-5.0,-5.4,.
CCN=C1NC(c2ccc(C(F)(F)F)cc2)C(C(=O)OC)=C(C)N1Cc1ccccc1C(F)(F)F (stereo not given),.,8.0,.,.,.,-2.1,.
COc1ccc2ccccc2c1CN1CCN(c2ncc(Cc3ccccc3)cn2)CC1,.,2.6,.,.,.,0.1,.
CCC(C)N(C(=O)COC(=O)c1cc([N+](=O)[O-])ccc1N1CCOCC1)C1CCS(=O)(=O)C1 (stereo not given),4.9,-5.6,1.3,40.0*,2.0,2.5,1.1
Cc1ccc(C(=O)CSc2nnc(-c3c[nH]c4ccccc34)o2)cc1,1.3,-2.8,1.3,48.3*,6.0,11.2,3.2
COc1ccc(-n2cccc2/C=C2\C(=N)N3N=C(c4ccco4)SC3=NC2=O)cc1,0.4,-23.3,26.7,47.2*,-7.1,6.3,62.5*
COc1ccc(/C=C2/C(=O)N(c3nc4ccccc4s3)N=C2CSc2ccc(Cl)cc2)cc1,-6.8,3.4,-7.9,50.7*,4.3,5.2,17.7
Cc1nc(-c2ccccc2)sc1C(=O)Nc1ccc(S(N)(=O)=O)cc1,3.9,7.9,3.7,45.6*,1.1,3.6,-7.0
CCN(CC)c1ccc(-c2nn3c(-c4n[nH]c5c4CCC5)nnc3s2)cc1,2.3,13.8,20.0,35.2*,2.5,-2.5,45.4*
COc1ccc2nc(NN=Cc3cccc(C)n3)cc(C)c2c1,.,-5.1,.,.,.,20.7,.
CC(=O)c1cccc(NCC(=O)Nc2cc(S(=O)(=O)N3CCCCC3)ccc2C)c1,0.1,7.0,0.6,5.3,1.9,-12.0,.
FC(F)(F)c1ccccc1Cc1c(-c2ccco2)nc2c3ccccc3ccn12,.,-0.9,.,.,.,-2.9,.
Nc1ccc(O)cc1C(=O)OCC(=O)c1ccc(C2CCCCC2)cc1,6.2,2.7,11.9,50.6*,4.8,1.6,25.6*
CS(=O)(=O)c1ccc(Cl)c(NC(=O)COC(=O)c2cccc(C#N)c2)c1,6.8,3.9,1.4,0.2,7.8,2.0,.
CCOc1ccc(/C=C/C(=O)c2cc(Br)ccc(=O)c2O)cc1,-2.0,4.5,16.2,37.8*,10.8,-2.5,27.7*
O=C(CSc1nc2nn(-c3ccccc3)c(=O)c-2c2n1CCCCC2)c1ccc(O)c(O)c1,8.8,.,85.4*,71.0*,28.7*,.,85.6*
Cc1ccccc1-n1c(C)cc(/C=N/Nc2ccc([N+](=O)[O-])cn2)c1C,-0.1,-4.8,-2.3,5.1,1.5,-0.3,.
SMILES,PAFAH1B2 inh,ARFGAP1 inh,PAFAH2 inh,pPAFAH FP inh,PAFAH1B3 FP inh,ASAP1 GAP inh,pPAFAH confirm
Cc1cc(C)n(C(=O)c2ccc(NC(=O)C3CC3)cc2)n1,3.7,1.0,2.2,8.8,2.4,-5.9,.
CCCCCCc1c(C)c2ccc(OCC(=O)N[C@@H](Cc3ccccc3)C(=O)O)cc2oc1=O,13.5,-15.1,16.1,38.3*,6.9,-10.1,20.6
O=[N+]([O-])c1ccc(/C=N/NC(=S)Nc2ccc(Cl)cc2Cl)s1,6.1,1.5,5.0,11.6,5.8,16.4,.
CCN(CC)S(=O)(=O)c1cccc(C(=O)N/N=C/c2cccc(O)c2O)c1,0.4,7.7,12.0,41.1*,4.1,8.1,29.3*
CCCCCCCC/C=C\CCCCCCCC(=O)NCCc1ccc(O)c(O)c1,8.4,0.0,-27.2,69.8*,11.5,13.0,62.1*
C=CCn1c(SC(C)C(=O)Nc2ccc(F)c(F)c2F)nnc1C1CC1 (stereo not given),-0.2,11.2,0.4,35.2*,-6.6,-3.3,2.0
Cc1cc(S(=O)(=O)N2CCCC2)ccc1OCC(=O)Nc1ccc(C(N)=O)cc1,-0.8,2.1,3.0,49.6*,3.9,9.5,4.1
Cc1nc2cc(C(=O)OCC(=O)NC3CCS(=O)(=O)C3)ccc2n1-c1ccccc1 (stereo not given),4.2,-11.4,-4.7,8.7,2.4,-4.4,.
N#CC1=C(N)Oc2n[nH]c(-c3cccs3)c2C1c1ccsc1 (stereo not given),9.8,-3.5,9.6,37.8*,7.5,12.2,5.8
CC(=O)C1=C(C)N(Cc2ccc(Br)cc2)C(=S)NC1c1ccc(F)cc1 (stereo not given),.,6.1,.,.,.,14.3,.
Cc1c(C)c2ccc(OCC(=O)NCCCn3ccnc3)c(C)c2oc1=O,4.9,-2.7,3.1,-4.5,8.1,-6.6,.
COC(=O)c1ccc(/C=C/C(=O)OCC(=O)Nc2ncc(Cl)cc2Cl)cc1,6.3,-6.7,28.8,-2.9,4.0,20.1,.
O=C(Cn1cnc([N+](=O)[O-])n1)c1ccc(O)c(O)c1,2.2,-3.5,2.3,56.5*,11.6,-4.2,19.8
CCc1ccc(CNC(=O)Cc2ccc(NC(=O)C3=C(C)OCCS3)cc2)cc1,3.0,-13.5,9.8,35.5*,1.3,0.3,19.5

# High-throughput results: PubChem BioAssay, The Scripps Research Institute Molecular Screening Center
